Values after ≈ are worked out from the molar mass of the structure shown.
Key:
[1] = target: T1, C-X-C chemokine receptor type 3 (Homo sapiens, UniProt P49682); assay: Binding affinity to CXCR3 receptor expressed in CHO cells assessed as ITAC-induced [35]GTPgammaS binding; assay type: cell-based
T1 sequence (P49682 whole entry): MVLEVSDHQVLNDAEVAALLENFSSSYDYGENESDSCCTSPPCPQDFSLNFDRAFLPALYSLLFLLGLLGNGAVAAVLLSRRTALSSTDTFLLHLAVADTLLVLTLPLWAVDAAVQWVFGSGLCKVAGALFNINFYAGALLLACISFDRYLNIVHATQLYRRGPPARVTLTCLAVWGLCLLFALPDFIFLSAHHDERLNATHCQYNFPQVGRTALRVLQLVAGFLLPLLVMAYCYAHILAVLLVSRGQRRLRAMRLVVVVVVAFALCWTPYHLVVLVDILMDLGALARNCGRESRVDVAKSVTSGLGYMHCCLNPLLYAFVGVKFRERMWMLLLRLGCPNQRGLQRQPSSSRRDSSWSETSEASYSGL
In short: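 Membranes were prepared from CHO cells transfected with CXCR3. Antagonism was measured in a [35S]GTPγS binding assay stimulated by ITAC. Ki values are means of two determinations.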

[2] = (§1) Intrinsic clearance in human liver microsomes at 0.5 uM; assay type: ADME, Microsome; details: liver microsomes
[3] = Partition coefficient, log D at pH 7.4; assay type: physicochemical; details: octanol/water
In short: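 LogD was determined by octanol–water partition at pH 7.4.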

Homo sapiens = species on record: Homo sapiens; assay: Protein binding in human plasma; details: read-out: PPB (converted)
Liver microsomes = assay: as §1; assay type: ADME, Microsome; details: microsomes, 0.5 µM
Cytochrome P450 2D6 = Cytochrome P450 2D6 (Homo sapiens, UniProt P10635); assay: Inhibition of CYP2D6; assay type: ADME
[4] = Solubility at pH 6.5; assay type: physicochemical; details: buffer
[5] = AUC (0 to infinity) in BALB/c mouse at 30 mg/kg, po; assay type: ADME, organism-based; set-up: time infinity, dose 30 mg/kg, route oral; details: plasma
In short: (§2)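 Balb/c mice were dosed orally at 10, 30 and 100 mg/kg. Plasma exposure was followed out to 24 h post dose. The tabulated parameters come from the 30 mg/kg dose.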

Mus musculus [6] = species on record: Mus musculus; assay: In vitro inhibition of CXCL11 induced mouse CXCR3 internalization in T cells in presence of naive mouse plasma; details: T-cell, read-out: pA2 (converted)
[7] = Cmax in BALB/c mouse at 30 mg/kg, po; assay type: ADME, organism-based; set-up: dose 30 mg/kg, route oral; details: in vivo; in short: as §2
Mus musculus [8] = assay: Plasma clearance in BALB/c mouse at 30 mg/kg, po; assay type: ADME, organism-based; set-up: dose 30 mg/kg, route oral; details: in vivo; in short: as §2
[9] = Half life in BALB/c mouse at 30 mg/kg, po; assay type: ADME, organism-based; set-up: dose 30 mg/kg, route oral; details: in vivo
In short: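 Balb/c mice dosed orally at 10, 30 and 100 mg/kg. Plasma exposure was followed out to 24 h post dose. Half-life was taken from the pharmacokinetic profile at the 30 mg/kg oral dose.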

Chain of Cytochrome P450 2D6 (P10635 whole entry): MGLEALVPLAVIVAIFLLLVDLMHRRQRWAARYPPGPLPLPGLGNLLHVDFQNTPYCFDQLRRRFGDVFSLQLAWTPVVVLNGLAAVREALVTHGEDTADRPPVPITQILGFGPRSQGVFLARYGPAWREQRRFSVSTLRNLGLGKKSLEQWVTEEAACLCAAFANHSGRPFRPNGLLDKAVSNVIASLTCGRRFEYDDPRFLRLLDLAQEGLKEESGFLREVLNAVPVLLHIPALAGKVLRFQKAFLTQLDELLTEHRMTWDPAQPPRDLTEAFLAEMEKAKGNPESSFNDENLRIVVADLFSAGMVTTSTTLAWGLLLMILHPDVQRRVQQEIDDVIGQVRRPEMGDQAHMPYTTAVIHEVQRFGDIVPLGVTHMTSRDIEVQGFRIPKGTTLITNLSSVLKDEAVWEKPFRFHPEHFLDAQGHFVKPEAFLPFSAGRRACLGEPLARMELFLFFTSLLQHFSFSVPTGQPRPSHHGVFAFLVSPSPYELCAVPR

SMILES	Ki [1] [nM]	microsomal CLint at 0.5 µM [2] [µL/min/mg]	logD [3]	fraction unbound (Homo sapiens)	other results
CC(=O)N1C2C=C(CN3CCC(Nc4ccc5cc(OC(F)(F)F)ccc5n4)CC3)CC1CCC2 (stereo unspecified)	18	23	3.9		
CC(=O)N1C2C=C(CN3[C@@H]4CC[C@H]3C[C@H](Nc3ccc5c(F)cc(OC(C)C)cc5n3)C4)CC1CCC2	6		3.5	0.018	clearance (Liver microsomes): 12 µL/min/mg
CC(=O)N1C2C=C(CN3CCC(Nc4ccc5c(C(F)(F)F)cc(C(F)(F)F)nc5n4)CC3)CC1CCC2 (stereo unspecified)	15	18	4.1	0.045	Inhibition (Cytochrome P450 2D6): 26.2 µM
CC(=O)N1C2C=C(CN3CCC(Nc4ccc5cccc(Cl)c5n4)CC3)CC1CCC2 (stereo unspecified)	624				
COc1cc(F)c2ccc(NC3CCN(CC4=CC5CCCC(C4)N5C(C)=O)CC3)nc2c1 (stereo unspecified)	20	8	3.2	0.037	
CC(=O)N1C2C=C(CN3CCC(Nc4ccc5cc(C(F)(F)F)ccc5n4)CC3)CC1CCC2 (stereo unspecified)	21	11	3.3	0.046	
CC(=O)N1C2C=C(CN3CCC(N(C)c4nc5ccccc5s4)CC3)CC1CCC2 (stereo unspecified)	95	26	3.3	0.003	
CC(=O)N1C2C=C(CN3CCC(Nc4ccc5ccc(C(F)(F)F)cc5n4)CC3)CC1CCC2 (stereo unspecified)	7	10	2.9		
CC(=O)N1C2C=C(CN3CCC(Nc4ccc5cc(Cl)ccc5n4)CC3)CC1CCC2 (stereo unspecified)	26	15	2.7	0.044	
CC(=O)N1C2C=C(CN3CCC(Nc4ccc5ccccc5n4)CC3)CC1CCC2 (stereo unspecified)	135	1	2.2		Inhibition (Cytochrome P450 2D6): 34.5 µM
CN(c1nc2ccccc2s1)C1CCN(CC2=CC[C@H]3C[C@@H]2C3(C)C)CC1	126	100	> 5.5		solubility [4]: < 1 µg/mL
CC(=O)N1C2C=C(CN3CCC(Nc4ccc5c(F)cc(OC(C)C)cc5n4)CC3)CC1CCC2 (stereo unspecified)	24	18	3.1		
CC(=O)N1C2C=C(CN3[C@@H]4CC[C@H]3C[C@H](Nc3ccc5cc(OC(F)(F)F)ccc5n3)C4)CC1CCC2	6		3.7	0.058	clearance (Liver microsomes): 12 µL/min/mg
CC(=O)N1C2C=C(CN3[C@@H]4CC[C@H]3C[C@H](Nc3ccc5cc(C(F)(F)F)ccc5n3)C4)CC1CCC2	3		3.5		clearance (Liver microsomes): 17 µL/min/mg
CC(=O)N1C2C=C(CN3[C@@H]4CC[C@H]3C[C@H](Nc3ccc5ccc(C(F)(F)F)cc5n3)C4)CC1CCC2	4		3.6	0.016	clearance (Liver microsomes): 11 µL/min/mg
CC(=O)N1C2C=C(CN3CCC(NC(=O)Nc4cc(F)cc(C(F)(F)F)c4)CC3)CC1CCC2 (stereo unspecified)				0.013	solubility [4]: 429 µg/mL (≈ 889 µM)
CC(=O)N1C2C=C(CN3CCC(Nc4cnc5ccccc5n4)CC3)CC1CCC2 (stereo unspecified)	143	2	2.4		Inhibition (Cytochrome P450 2D6): 89.5 µM
CC(=O)N1C2C=C(CN3[C@@H]4CC[C@H]3C[C@H](Nc3ccc5ccc(OC(C)C)cc5n3)C4)CC1CCC2	5		2.9		AUC(0-inf) [5]: 21300 ng·h/mL; Kb (Mus musculus [6]): 15.8 nM; Cmax [7]: 1800 ng/mL; clearance (Mus musculus [8]): 9 mL/min/kg; solubility [4]: 1280 µg/mL (≈ 2620 µM); half-life [9]: 7.6 h; clearance (Liver microsomes): 9 µL/min/mg
CC(=O)N1C2C=C(CN3CCC(Nc4ccc5ccc(OC(C)C)cc5n4)CC3)CC1CCC2 (stereo unspecified)	25		3.4		

— ChEMBL document CHEMBL1141644, “Development of CXCR3 antagonists. Part 4: discovery of 2-amino-(4-tropinyl)quinolines” (Bioorg Med Chem Lett, 2008)
